# Results from the M2OR odorant receptor database.
# Experiments:
# Conditions in all cases: stereoisomer not certain
# OR52D1 (Homo sapiens) = biological target: T1, OR52D1 (Homo sapiens) (UniProt Q9H346)
# T1 sequence (whole entry): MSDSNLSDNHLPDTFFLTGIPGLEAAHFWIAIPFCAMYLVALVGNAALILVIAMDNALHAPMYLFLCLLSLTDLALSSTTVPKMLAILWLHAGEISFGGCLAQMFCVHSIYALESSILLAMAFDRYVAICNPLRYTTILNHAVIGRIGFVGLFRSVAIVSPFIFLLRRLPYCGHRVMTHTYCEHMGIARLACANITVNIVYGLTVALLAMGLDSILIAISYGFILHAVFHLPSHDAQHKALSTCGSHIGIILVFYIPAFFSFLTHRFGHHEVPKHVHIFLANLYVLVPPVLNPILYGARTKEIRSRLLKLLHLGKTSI
# How it was run: (§1)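 Each receptor–molecule pair is labelled responsive or non-responsive (inactive) according to whether the original authors judged the measured signal statistically different from baseline. The data were taken from the main text and supplementary material of published papers and checked for typos and inconsistencies. Assay methods differed by source, with transient luciferase assays in mammalian cell lines being common.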
# OR51Q1 (Homo sapiens) = OR51Q1 (Homo sapiens) (UniProt Q8NH59)
# Sequence of OR51Q1 (Homo sapiens) (Q8NH59 whole entry): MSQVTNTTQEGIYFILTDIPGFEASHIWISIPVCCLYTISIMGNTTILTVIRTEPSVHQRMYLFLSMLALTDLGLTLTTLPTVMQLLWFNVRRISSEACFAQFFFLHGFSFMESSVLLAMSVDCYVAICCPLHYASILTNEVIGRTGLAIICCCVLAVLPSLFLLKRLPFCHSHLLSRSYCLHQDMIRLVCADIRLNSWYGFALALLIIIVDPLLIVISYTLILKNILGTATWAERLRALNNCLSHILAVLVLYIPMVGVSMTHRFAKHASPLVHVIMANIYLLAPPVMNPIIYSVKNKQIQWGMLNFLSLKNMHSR
# How it was run: as §1
# OR51S1 (Homo sapiens) = OR51S1 (Homo sapiens) (UniProt Q8NGJ8)
# Sequence of OR51S1 (Homo sapiens) (Q8NGJ8 whole entry): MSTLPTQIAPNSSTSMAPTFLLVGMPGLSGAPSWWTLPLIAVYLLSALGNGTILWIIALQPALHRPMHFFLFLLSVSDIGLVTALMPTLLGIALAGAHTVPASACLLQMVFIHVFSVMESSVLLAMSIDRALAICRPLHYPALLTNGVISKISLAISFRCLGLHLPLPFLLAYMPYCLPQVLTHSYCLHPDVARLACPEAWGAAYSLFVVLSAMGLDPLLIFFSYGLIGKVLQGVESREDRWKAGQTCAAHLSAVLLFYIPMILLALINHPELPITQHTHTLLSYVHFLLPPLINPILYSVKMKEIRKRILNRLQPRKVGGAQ
# How it was run: as §1
# OR51V1 (Homo sapiens) = OR51V1 (Homo sapiens) (UniProt Q9H2C8)
# Sequence of OR51V1 (Homo sapiens) (Q9H2C8 whole entry): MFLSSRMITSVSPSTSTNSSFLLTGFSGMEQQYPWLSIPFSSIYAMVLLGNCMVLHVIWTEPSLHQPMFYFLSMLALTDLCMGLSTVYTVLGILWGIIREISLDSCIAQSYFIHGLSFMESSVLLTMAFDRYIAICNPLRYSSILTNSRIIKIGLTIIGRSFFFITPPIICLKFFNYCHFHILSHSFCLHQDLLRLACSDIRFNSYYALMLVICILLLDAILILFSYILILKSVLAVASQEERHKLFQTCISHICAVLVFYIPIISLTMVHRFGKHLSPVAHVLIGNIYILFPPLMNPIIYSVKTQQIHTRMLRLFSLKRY
# How it was run: as §1
# OR52A1 (Homo sapiens) = OR52A1 (Homo sapiens) (UniProt Q9UKL2)
# Sequence of OR52A1 (Homo sapiens) (Q9UKL2 whole entry): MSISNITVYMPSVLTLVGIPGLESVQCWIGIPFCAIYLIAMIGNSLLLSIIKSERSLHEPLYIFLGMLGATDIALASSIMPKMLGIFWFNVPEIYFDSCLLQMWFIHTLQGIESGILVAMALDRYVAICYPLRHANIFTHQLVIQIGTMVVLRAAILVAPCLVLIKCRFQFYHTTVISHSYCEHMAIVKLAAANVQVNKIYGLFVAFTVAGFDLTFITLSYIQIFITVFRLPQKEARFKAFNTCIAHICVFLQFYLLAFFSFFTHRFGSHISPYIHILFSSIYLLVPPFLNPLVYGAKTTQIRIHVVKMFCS
# How it was run: as §1
# OR52A5 (Homo sapiens) = OR52A5 (Homo sapiens) (UniProt Q9H2C5)
# Sequence of OR52A5 (Homo sapiens) (Q9H2C5 whole entry): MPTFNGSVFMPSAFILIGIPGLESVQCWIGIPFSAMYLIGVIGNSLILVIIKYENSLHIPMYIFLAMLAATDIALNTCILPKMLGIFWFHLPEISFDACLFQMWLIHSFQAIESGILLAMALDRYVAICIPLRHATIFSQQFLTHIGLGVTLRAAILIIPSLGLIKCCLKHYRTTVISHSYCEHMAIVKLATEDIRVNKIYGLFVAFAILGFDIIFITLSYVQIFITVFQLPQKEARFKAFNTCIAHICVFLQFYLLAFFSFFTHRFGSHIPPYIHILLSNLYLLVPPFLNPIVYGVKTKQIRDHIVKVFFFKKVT
# How it was run: as §1
# OR52B2 (Homo sapiens) = OR52B2 (Homo sapiens) (UniProt Q96RD2)
# Sequence of OR52B2 (Homo sapiens) (Q96RD2 whole entry): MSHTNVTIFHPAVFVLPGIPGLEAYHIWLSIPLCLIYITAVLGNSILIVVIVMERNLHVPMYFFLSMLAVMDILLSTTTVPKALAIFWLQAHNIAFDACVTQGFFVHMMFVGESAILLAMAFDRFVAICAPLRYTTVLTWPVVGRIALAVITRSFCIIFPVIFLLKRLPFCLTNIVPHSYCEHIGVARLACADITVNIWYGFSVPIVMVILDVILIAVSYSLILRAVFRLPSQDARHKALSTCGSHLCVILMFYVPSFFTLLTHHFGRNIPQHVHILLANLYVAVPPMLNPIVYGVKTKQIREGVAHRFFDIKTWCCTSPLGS
# How it was run: as §1
# OR52B4 (Homo sapiens) = OR52B4 (Homo sapiens) (UniProt Q8NGK2)
# Sequence of OR52B4 (Homo sapiens) (Q8NGK2 whole entry): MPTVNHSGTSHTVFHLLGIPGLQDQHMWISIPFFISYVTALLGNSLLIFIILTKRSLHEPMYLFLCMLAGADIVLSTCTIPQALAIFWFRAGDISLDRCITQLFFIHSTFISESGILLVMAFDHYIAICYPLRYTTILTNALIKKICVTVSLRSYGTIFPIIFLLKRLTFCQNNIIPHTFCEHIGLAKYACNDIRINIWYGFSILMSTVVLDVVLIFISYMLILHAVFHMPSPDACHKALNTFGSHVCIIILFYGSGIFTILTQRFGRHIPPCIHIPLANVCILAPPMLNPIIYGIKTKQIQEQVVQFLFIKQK
# How it was run: as §1
# OR52B6 (Homo sapiens) = OR52B6 (Homo sapiens) (UniProt Q8NGF0)
# Sequence of OR52B6 (Homo sapiens) (Q8NGF0 whole entry): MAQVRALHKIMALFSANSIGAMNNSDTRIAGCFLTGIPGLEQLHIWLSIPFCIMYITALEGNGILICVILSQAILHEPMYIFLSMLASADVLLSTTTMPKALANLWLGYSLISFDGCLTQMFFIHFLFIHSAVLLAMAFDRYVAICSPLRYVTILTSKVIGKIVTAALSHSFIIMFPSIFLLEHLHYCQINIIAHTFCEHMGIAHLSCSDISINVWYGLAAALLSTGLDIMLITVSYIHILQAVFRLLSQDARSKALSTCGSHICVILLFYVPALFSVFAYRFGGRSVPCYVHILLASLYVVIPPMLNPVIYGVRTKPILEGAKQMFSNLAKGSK
# How it was run: as §1
# OR52E1 (Homo sapiens) = OR52E1 (Homo sapiens) (UniProt Q8NGJ3)
# Sequence of OR52E1 (Homo sapiens) (Q8NGJ3 whole entry): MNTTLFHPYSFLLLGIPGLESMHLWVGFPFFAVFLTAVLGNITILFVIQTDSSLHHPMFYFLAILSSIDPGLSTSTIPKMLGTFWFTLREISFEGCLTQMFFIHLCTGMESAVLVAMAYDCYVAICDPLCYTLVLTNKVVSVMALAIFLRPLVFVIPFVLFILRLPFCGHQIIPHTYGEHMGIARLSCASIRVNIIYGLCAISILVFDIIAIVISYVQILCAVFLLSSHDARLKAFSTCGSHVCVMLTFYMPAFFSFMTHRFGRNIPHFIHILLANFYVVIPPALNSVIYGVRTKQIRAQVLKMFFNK
# How it was run: as §1
# OR52E2 (Homo sapiens) = OR52E2 (Homo sapiens) (UniProt Q8NGJ4)
# How it was run: as §1
# OR52E4 (Homo sapiens) = OR52E4 (Homo sapiens) (UniProt Q8NGH9)
# Sequence of OR52E4 (Homo sapiens) (Q8NGH9 whole entry): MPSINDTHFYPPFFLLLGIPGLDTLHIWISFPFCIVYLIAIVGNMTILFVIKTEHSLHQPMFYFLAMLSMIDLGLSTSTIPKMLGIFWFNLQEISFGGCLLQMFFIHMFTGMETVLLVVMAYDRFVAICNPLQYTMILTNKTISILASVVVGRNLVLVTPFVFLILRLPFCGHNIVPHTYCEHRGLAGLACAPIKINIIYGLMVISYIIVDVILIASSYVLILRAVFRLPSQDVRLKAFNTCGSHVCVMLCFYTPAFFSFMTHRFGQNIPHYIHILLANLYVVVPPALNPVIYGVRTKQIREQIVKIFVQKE
# How it was run: as §1
# OR52E6 (Homo sapiens) = OR52E6 (Homo sapiens) (UniProt Q96RD3)
# Sequence of OR52E6 (Homo sapiens) (Q96RD3 whole entry): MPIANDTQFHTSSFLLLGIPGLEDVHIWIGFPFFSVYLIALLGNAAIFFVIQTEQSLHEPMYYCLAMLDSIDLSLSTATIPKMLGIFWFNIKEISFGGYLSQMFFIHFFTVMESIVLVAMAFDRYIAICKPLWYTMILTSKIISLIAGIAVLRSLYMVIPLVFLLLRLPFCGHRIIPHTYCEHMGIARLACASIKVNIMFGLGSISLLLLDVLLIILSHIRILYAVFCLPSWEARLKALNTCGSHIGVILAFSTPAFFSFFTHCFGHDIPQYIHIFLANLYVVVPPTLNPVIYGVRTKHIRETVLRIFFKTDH
# How it was run: as §1
# OR52I1 (Homo sapiens) = OR52I1 (Homo sapiens) (UniProt Q8NGK6)
# Sequence of OR52I1 (Homo sapiens) (Q8NGK6 whole entry): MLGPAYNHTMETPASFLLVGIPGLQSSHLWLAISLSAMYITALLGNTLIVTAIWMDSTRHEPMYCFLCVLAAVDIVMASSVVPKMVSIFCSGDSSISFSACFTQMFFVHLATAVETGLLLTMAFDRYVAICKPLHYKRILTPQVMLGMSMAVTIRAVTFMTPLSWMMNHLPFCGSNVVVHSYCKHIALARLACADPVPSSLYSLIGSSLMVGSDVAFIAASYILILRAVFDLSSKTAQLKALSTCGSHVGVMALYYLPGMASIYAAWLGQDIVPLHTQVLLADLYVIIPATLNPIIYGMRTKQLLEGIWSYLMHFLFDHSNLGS
# How it was run: as §1
# OR52I2 (Homo sapiens) = OR52I2 (Homo sapiens) (UniProt Q8NH67)
# Sequence of OR52I2 (Homo sapiens) (Q8NH67 whole entry): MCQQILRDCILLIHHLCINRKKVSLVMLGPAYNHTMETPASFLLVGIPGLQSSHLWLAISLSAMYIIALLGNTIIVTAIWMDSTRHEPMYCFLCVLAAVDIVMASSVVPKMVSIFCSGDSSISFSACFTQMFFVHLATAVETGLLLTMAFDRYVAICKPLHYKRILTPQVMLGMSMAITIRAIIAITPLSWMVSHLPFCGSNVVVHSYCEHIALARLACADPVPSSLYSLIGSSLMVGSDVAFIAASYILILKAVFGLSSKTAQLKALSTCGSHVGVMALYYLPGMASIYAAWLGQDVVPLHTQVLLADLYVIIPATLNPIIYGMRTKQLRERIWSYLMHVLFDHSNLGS
# How it was run: as §1
# OR52J3 (Homo sapiens) = OR52J3 (Homo sapiens) (UniProt Q8NH60)
# Sequence of OR52J3 (Homo sapiens) (Q8NH60 whole entry): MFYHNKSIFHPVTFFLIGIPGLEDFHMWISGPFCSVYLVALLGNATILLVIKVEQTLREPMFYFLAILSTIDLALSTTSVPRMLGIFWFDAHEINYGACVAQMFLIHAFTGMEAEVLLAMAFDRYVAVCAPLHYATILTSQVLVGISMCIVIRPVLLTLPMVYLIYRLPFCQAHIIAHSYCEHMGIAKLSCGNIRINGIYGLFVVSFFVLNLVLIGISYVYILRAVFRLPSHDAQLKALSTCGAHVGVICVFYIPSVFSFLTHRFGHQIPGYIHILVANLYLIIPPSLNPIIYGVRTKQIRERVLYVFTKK
# How it was run: as §1
# OR52K1 (Homo sapiens) = OR52K1 (Homo sapiens) (UniProt Q8NGK4)
# Sequence of OR52K1 (Homo sapiens) (Q8NGK4 whole entry): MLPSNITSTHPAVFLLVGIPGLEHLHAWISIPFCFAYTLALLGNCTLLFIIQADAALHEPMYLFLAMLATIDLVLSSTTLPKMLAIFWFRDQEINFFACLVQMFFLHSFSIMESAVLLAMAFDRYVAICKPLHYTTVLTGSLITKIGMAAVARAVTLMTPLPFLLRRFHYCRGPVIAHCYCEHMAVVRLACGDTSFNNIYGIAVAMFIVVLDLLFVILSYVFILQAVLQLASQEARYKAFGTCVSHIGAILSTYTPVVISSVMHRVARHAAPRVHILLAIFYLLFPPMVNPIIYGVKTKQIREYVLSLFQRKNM
# How it was run: as §1
# OR51T1 (Homo sapiens) = OR51T1 (Homo sapiens) (UniProt Q8NGJ9)
# How it was run: as §1
# OR52A4P (Homo sapiens) = OR52A4P (Homo sapiens) (UniProt A6NMU1)
# How it was run: as §1
# OR52E5 (Homo sapiens) = OR52E5 (Homo sapiens) (UniProt Q8NH55)
# How it was run: as §1
# 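Note: active if original authors judged signal statistically different from baseline.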
smiles,measurement,setting,value
C=CCc1ccc(OC)cc1,odorant receptor agonist call,OR52D1 (Homo sapiens),active
CC(C=O)Cc1ccc2c(c1)OCO2 (stereo not given),odorant receptor agonist call,OR52D1 (Homo sapiens),active
O=CC=Cc1ccccc1,odorant receptor agonist call,OR52D1 (Homo sapiens),active
C=CCOC(=O)Cc1ccccc1,odorant receptor agonist call,OR51Q1 (Homo sapiens),inactive
same,odorant receptor agonist call,OR51S1 (Homo sapiens),inactive
same,odorant receptor agonist call,OR51V1 (Homo sapiens),inactive
same,odorant receptor agonist call,OR52A1 (Homo sapiens),inactive
same,odorant receptor agonist call,OR52A5 (Homo sapiens),inactive
same,odorant receptor agonist call,OR52B2 (Homo sapiens),inactive
same,odorant receptor agonist call,OR52B4 (Homo sapiens),inactive
same,odorant receptor agonist call,OR52B6 (Homo sapiens),inactive
same,odorant receptor agonist call,OR52D1 (Homo sapiens),inactive
same,odorant receptor agonist call,OR52E1 (Homo sapiens),inactive
same,odorant receptor agonist call,OR52E2 (Homo sapiens),inactive
same,odorant receptor agonist call,OR52E4 (Homo sapiens),inactive
same,odorant receptor agonist call,OR52E6 (Homo sapiens),inactive
same,odorant receptor agonist call,OR52I1 (Homo sapiens),inactive
same,odorant receptor agonist call,OR52I2 (Homo sapiens),inactive
same,odorant receptor agonist call,OR52J3 (Homo sapiens),inactive
same,odorant receptor agonist call,OR52K1 (Homo sapiens),inactive
CC(=O)CCc1ccc2c(c1)OCO2,odorant receptor agonist call,OR52D1 (Homo sapiens),inactive
c1ccncc1,odorant receptor agonist call,OR52D1 (Homo sapiens),inactive
Cc1c([N+](=O)[O-])c(C)c([N+](=O)[O-])c(C(C)(C)C)c1[N+](=O)[O-],odorant receptor agonist call,OR51Q1 (Homo sapiens),inactive
same,odorant receptor agonist call,OR51S1 (Homo sapiens),inactive
same,odorant receptor agonist call,OR51T1 (Homo sapiens),inactive
same,odorant receptor agonist call,OR51V1 (Homo sapiens),inactive
same,odorant receptor agonist call,OR52A1 (Homo sapiens),inactive
same,odorant receptor agonist call,OR52A4P (Homo sapiens),inactive
same,odorant receptor agonist call,OR52A5 (Homo sapiens),inactive
same,odorant receptor agonist call,OR52B2 (Homo sapiens),inactive
same,odorant receptor agonist call,OR52B4 (Homo sapiens),inactive
same,odorant receptor agonist call,OR52B6 (Homo sapiens),inactive
same,odorant receptor agonist call,OR52D1 (Homo sapiens),inactive
same,odorant receptor agonist call,OR52E1 (Homo sapiens),inactive
same,odorant receptor agonist call,OR52E2 (Homo sapiens),inactive
same,odorant receptor agonist call,OR52E4 (Homo sapiens),inactive
same,odorant receptor agonist call,OR52E5 (Homo sapiens),inactive
same,odorant receptor agonist call,OR52E6 (Homo sapiens),inactive
same,odorant receptor agonist call,OR52I1 (Homo sapiens),inactive
same,odorant receptor agonist call,OR52I2 (Homo sapiens),inactive
same,odorant receptor agonist call,OR52J3 (Homo sapiens),inactive
same,odorant receptor agonist call,OR52K1 (Homo sapiens),inactive
C=CCc1ccc2c(c1)OCO2,odorant receptor agonist call,OR52D1 (Homo sapiens),inactive
COc1ccc(C=O)cc1,odorant receptor agonist call,OR52D1 (Homo sapiens),active
O=Cc1ccccc1,odorant receptor agonist call,OR52D1 (Homo sapiens),active
